From ChEMBL document CHEMBL4414620, “Structurally Modified Cyclopenta[b]benzofuran Analogues Isolated from Aglaia perviridis” (J Nat Prod, 2019)

What was measured:
PC-3 = experiment: Antiproliferative activity against human PC3 cells incubated for 72 hrs by SRB assay; assay type: functional, cell-based; conditions: PC-3, 72 h
How it was run: (§1)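 Purified isolates were screened for cytotoxicity against HT-29 and PC-3 human cancer cells, with paclitaxel as the positive control for both lines.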

HT-29 = experiment: Antiproliferative activity against human HT-29 cells incubated for 72 hrs by SRB assay; assay type: functional, cell-based; conditions: HT-29, 72 h; how it was run: as §1

Row | Structure (SMILES) | IC50 (PC-3) | IC50 (HT-29)
1 | COc1ccc([C@@]23Oc4cc5c(c(OC)c4[C@]2(O)[C@H](O)[C@H](C(N)=O)[C@H]3c2ccccc2)[C@@H]2OC[C@H]([C@H](O)CO)O[C@@H]2O5)cc1 | > 10 µM | > 10 µM
2 | COc1ccc([C@@]23Oc4cc(O[C@@H]5O[C@@H]([C@@H](O)CO)COC5O)cc(OC)c4[C@]2(O)[C@H](O)[C@H](C(N)=O)[C@H]3c2ccccc2)cc1 (mixture of isomers) | 2.3 µM | 2.3 µM

Now from value to molecule:

Row | IC50 (PC-3) | IC50 (HT-29) | Structure (SMILES)
3 | > 10 µM | > 10 µM | COc1ccc([C@@]23Oc4cc5c(c(OC)c4[C@]2(O)[C@H](O)[C@H](C(N)=O)[C@H]3c2ccccc2)[C@@H]2OC[C@H]([C@@H](O)CO)O[C@@H]2O5)cc1
4 | > 10 µM | > 10 µM | COc1ccc([C@@]23Oc4cc5c(c(OC)c4[C@]2(O)[C@H](O)[C@H](C(N)=O)[C@H]3c2ccccc2)[C@H]2OC[C@H]([C@@H](O)CO)O[C@H]2O5)cc1
5 | > 10 µM | > 10 µM | COc1ccc([C@@]23Oc4cc5c(c(OC)c4[C@]2(O)[C@H](O)[C@H](C(N)=O)[C@H]3c2ccccc2)[C@H]2OC[C@H]([C@H](O)CO)O[C@H]2O5)cc1
